Source: ChEMBL document CHEMBL2385053, “Novel isoquinoline derivatives as antimicrobial agents” (2013)

Columns and labels:
Aspergillus parasiticus [1] = assay: Fungicidal activity against Aspergillus parasiticus CECT 2681 at 0.2 mg/disk after 72 hrs by paper disk-agar diffusion method; assay type: functional
Procedure, shortened: (§1)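 Fungi were grown on potato dextrose agar (PDA) for 7 days at 28 °C. Conidia were suspended to ~10⁶/mL in 0.05% Tween 80 in sterile water, and 1 mL was mixed into 15 mL PDA. Four 0.5 cm paper disks (0.2 mg/disk) were placed on the set agar. Controls were vehicle-only disks and benomyl at species-dependent doses. The inhibition zone was read in mm at 72 h as the mean ± SE of three independent experiments.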

[2] = system: Phytophthora citrophthora; assay: Fungicidal activity against Phytophthora citrophthora CECT 2353 at 0.2 mg/disk after 72 hrs by paper disk-agar diffusion method; assay type: functional; procedure, shortened: as §1
Trichoderma viride [3] = assay: Fungicidal activity against Trichoderma viride CECT 2423 at 0.2 mg/disk after 72 hrs by paper disk-agar diffusion method; assay type: functional; procedure, shortened: as §1
Geotrichum candidum = assay: Fungicidal activity against Geotrichum candidum CCM 245 at 0.2 mg/disk after 72 hrs by paper disk-agar diffusion method; assay type: functional; procedure, shortened: as §1
Fusarium culmorum [4] = assay: Fungicidal activity against Fusarium culmorum CCM 172 at 0.2 mg/disk after 72 hrs by paper disk-agar diffusion method; assay type: functional; procedure, shortened: as §1
Bacillus cereus [5] = assay: Bactericidal activity against Bacillus cereus CECT 148 at 0.2 mg/disk after 24 hrs by paper disk-agar diffusion method relative to control; assay type: functional
Escherichia coli [6] = assay: Bactericidal activity against Escherichia coli CECT 100 at 0.2 mg/disk after 24 hrs by paper disk-agar diffusion method relative to control; assay type: functional
Escherichia coli [7] = assay: Bactericidal activity against Escherichia coli CECT 100 at 0.2 mg/disk after 24 hrs by paper disk-agar diffusion method; assay type: functional
Procedure, shortened: (§2)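 Each bacterial strain was taken from a 24-h culture on solid medium, reactivated in Nutrient Broth, and grown a further 24 h at 28 or 37 °C depending on the strain. 1 mL of suspension was mixed with 15 mL Plate Count Agar. Four 0.5 cm paper disks (0.2 mg/disk) were placed on the set agar. Controls were vehicle-only disks and tetracycline. Plates were incubated 24 h, dark, 28 or 37 °C. The inhibition zone was read in mm as the mean ± SE of three independent experiments.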

[8] = system: Pectobacterium carotovorum; assay: Bactericidal activity against Erwinia carotovora CECT 225 at 0.2 mg/disk after 24 hrs by paper disk-agar diffusion method; assay type: functional; procedure, shortened: as §2
Escherichia coli [9] = assay: Bactericidal activity against Escherichia coli CECT 405 at 0.2 mg/disk after 24 hrs by paper disk-agar diffusion method; assay type: functional; procedure, shortened: as §2
Salmonella typhi = assay: Bactericidal activity against Salmonella typhi CECT 409 at 0.2 mg/disk after 24 hrs by paper disk-agar diffusion method; assay type: functional, Salmonella enterica subsp. enterica serovar Typhi
Procedure, shortened: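 Paper disk-agar diffusion, run in triplicate. 24-h culture reactivated in nutrient broth and grown a further 24 h at 28 or 37 °C by species. 1 mL suspension mixed into 15 mL plate count agar. Four 0.5 cm disks placed per plate, incubated 24 h in the dark. Inhibition zone (mm) reported as mean ± SE of three independent experiments; vehicle disks as negative control.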

Enterococcus faecalis [10] = assay: Bactericidal activity against Enterococcus faecalis CECT 481 at 0.2 mg/disk after 24 hrs by paper disk-agar diffusion method; assay type: functional; procedure, shortened: as §2
Staphylococcus aureus [11] = assay: Bactericidal activity against Staphylococcus aureus CECT 86 at 0.2 mg/disk after 24 hrs by paper disk-agar diffusion method; assay type: functional; procedure, shortened: as §2
Bacillus cereus [12] = assay: Bactericidal activity against Bacillus cereus CECT 148 at 0.2 mg/disk after 24 hrs by paper disk-agar diffusion method; assay type: functional; procedure, shortened: as §2
[13] = system: Pectobacterium carotovorum; assay: Bactericidal activity against Erwinia carotovora CECT 225 at 0.2 mg/disk after 24 hrs by paper disk-agar diffusion method relative to control; assay type: functional
Enterococcus faecalis [14] = assay: Bactericidal activity against Enterococcus faecalis CECT 481 at 0.2 mg/disk after 24 hrs by paper disk-agar diffusion method relative to control; assay type: functional
Escherichia coli [15] = assay: Bactericidal activity against Escherichia coli CECT 405 at 0.2 mg/disk after 24 hrs by paper disk-agar diffusion method relative to control; assay type: functional
Staphylococcus aureus [16] = assay: Bactericidal activity against Staphylococcus aureus CECT 86 at 0.2 mg/disk after 24 hrs by paper disk-agar diffusion method relative to control; assay type: functional
Aspergillus parasiticus [17] = assay: Fungicidal activity against Aspergillus parasiticus CECT 2681 at 1 ug/disk after 72 hrs by paper disk-agar diffusion method; assay type: functional; conditions: CECT 2681, 72 h, read-out: IZ
Procedure, shortened: (§3)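 Fungi grown on potato dextrose agar for 7 days at 28 °C. Conidia suspended to about 10⁶/mL in 0.05% Tween 80 in sterile water. 1 mL suspension added to 15 mL PDA; four impregnated 0.5 cm disks placed after setting. Inhibition zone measured at 72 h; mean ± SE of three independent experiments. Vehicle disks as negative control; benomyl dose set per fungal species.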

[18] = system: Phytophthora citrophthora; assay: Fungicidal activity against Phytophthora citrophthora CECT 2353 at 1.5 ug/disk after 72 hrs by paper disk-agar diffusion method; assay type: functional; conditions: CECT 2353, 72 h, read-out: IZ; procedure, shortened: as §3
Trichoderma viride [19] = assay: Fungicidal activity against Trichoderma viride CECT 2423 at 1 ug/disk after 72 hrs by paper disk-agar diffusion method; assay type: functional; conditions: CECT 2423, 72 h, read-out: IZ; procedure, shortened: as §3
Fusarium culmorum [20] = assay: Fungicidal activity against Fusarium culmorum CCM 172 at 10 ug/disk after 72 hrs by paper disk-agar diffusion method; assay type: functional; conditions: CCM 172, 72 h, read-out: IZ; procedure, shortened: as §3

Compound | inhibition zone (IZ) (Aspergillus parasiticus [1]) | inhibition zone (IZ) [2] | inhibition zone (IZ) (Trichoderma viride [3]) | inhibition zone (IZ) (Geotrichum candidum) | inhibition zone (IZ) (Fusarium culmorum [4]) | inhibition zone (IZ) (Escherichia coli [7]) | inhibition zone (IZ) [8] | inhibition zone (IZ) (Escherichia coli [9]) | inhibition zone (IZ) (Salmonella typhi) | inhibition zone (IZ) (Enterococcus faecalis [10]) | inhibition zone (IZ) (Staphylococcus aureus [11]) | inhibition zone (IZ) (Bacillus cereus [12]) | other results
COc1cc2c(cc1OC)C(CCCCCOC(=O)CCc1ccc(F)cc1)N(C)CC2 (configuration not stated) | 0 mm | 6 mm | 8.33 mm | 8.33 mm | 7.67 mm | 11.83 mm | 11.67 mm | 8.83 mm | 9.17 mm | 9.33 mm | 10.33 mm | 11.33 mm | Activity (Bacillus cereus [5]): 49%; Activity (Escherichia coli [6]): 46%
COc1cc2c(cc1OC)C(CCCCCOC(=O)Nc1ccc(F)cc1)N(C)CC2 (configuration not stated) | – | – | – | – | – | 12.33 mm | 22.33 mm | 12 mm | 14.67 mm | 20 mm | 14 mm | 14.33 mm | Activity [13]: 64%; Activity (Enterococcus faecalis [14]): 64%
COc1ccc(NC(=O)OCCCCCC2c3cc(OC)c(OC)cc3CCN2C)cc1 (configuration not stated) | 0 mm | 0 mm | 6.17 mm | 6.67 mm | 0 mm | 11.67 mm | 9.67 mm | 13.33 mm | 11.33 mm | 14.67 mm | 13.67 mm | 10.33 mm | Activity (Escherichia coli [15]): 52%; Activity (Staphylococcus aureus [16]): 51%
CCCCNC(=O)n1c(NC(=O)OC)nc2ccccc21 [BENOMYL] | – | – | – | 0 mm | – | – | – | – | – | – | – | – | zone of inhibition at 1 µg/disc (Aspergillus parasiticus [17]): 18 mm; zone of inhibition at 1.5 µg/disc [18]: 24.5 mm; zone of inhibition at 1 µg/disc (Trichoderma viride [19]): 22 mm; zone of inhibition at 10 µg/disc (Fusarium culmorum [20]): 18 mm
